Test results from ChEMBL document CHEMBL1129414, “Synthesis and cytotoxic and antitumor activity of esters in the 1,2-dihydroxy-1,2-dihydroacronycine series” (J Med Chem, 1996).

Experiments:
[1] = tested on: L1210; assay: Compound was tested in vitro for cytotoxicity on L1210 leukemic cells by using MTT assay.; format: functional, cell-based; conditions: Mus musculus
Outline: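 L1210 cells were grown in RPMI 1640 with 10% fetal calf serum, 2 mM L-glutamine and 10 mM HEPES (pH 7.4). Cells were exposed for 48 h to nine serial drug dilutions in triplicate, and viability was read by MTT. IC50 is the concentration halving optical density versus untreated controls, given as mean ± SEM of at least 3 independent experiments.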

[2] = tested on: P388; assay: Compound was tested for antitumor activity against P388 leukemia cells at the dose of 12.5 mg/kg ip.; format: functional, Mus musculus
[3] = tested on: MC-38; assay: Compound was tested for antitumor activity against colon 38 adenocarcinoma cells at the dose of 6.25 mg/kg ip.; format: functional, Mus musculus
[4] = tested on: P388; assay: Compound was tested for antitumor activity against P388 leukemia cells at the dose of 50 mg/kg ip.; format: functional, Mus musculus
[5] = tested on: MC-38; assay: Compound was tested for antitumor activity against colon 38 adenocarcinoma cells at the dose of 12.5 mg/kg ip.; format: functional, Mus musculus
[6] = tested on: P388; assay: Compound was tested for antitumor activity against P388 leukemia cells at the dose of 12.5 mg/kg ip.; conditions: Mus musculus
[7] = tested on: P388; assay: Compound was tested for antitumor activity against P388 leukemia cells at the dose of 25 mg/kg ip.; format: functional, Mus musculus
[8] = tested on: P388; assay: Compound was tested for antitumor activity against P388 leukemia cells at the dose of 25 mg/kg iv.; format: functional, Mus musculus
[9] = tested on: P388; assay: Compound was tested for antitumor activity against P388 leukemia cells at the dose of 200 mg/kg ip.; format: functional, Mus musculus
[10] = tested on: MC-38; assay: Compound was tested for antitumor activity against colon 38 adenocarcinoma cells at the dose of 200 mg/kg ip.; format: functional, Mus musculus

Row | Compound | IC50 [1] | also measured
1 | COc1cc2c(c3c1c(=O)c1ccccc1n3C)[C@@H](O)[C@@H](OC(=O)c1ccccc1)C(C)(C)O2 | 7.1 µM | Activity [2]: 258%; Activity [3]: 18%
2 | COc1cc2c(c3c1c(=O)c1ccccc1n3C)[C@@H](OC(C)=O)[C@@H](OC(=O)c1ccccc1)C(C)(C)O2 | 5 µM | Activity [4]: 201%; Activity [5]: 13%
3 | COc1cc2c(c3c1c(=O)c1ccccc1n3C)[C@@H](O)[C@@H](O)C(C)(C)O2 | 80.6 µM | 
4 | COc1cc2c(c3c1c(=O)c1ccccc1n3C)[C@@H](O)[C@@H](OC(C)=O)C(C)(C)O2 | 8.9 µM | 
5 | Cn1c2ccccc2c(=O)c2ccc3c(c21)[C@@H](O)[C@@H](O)C(C)(C)O3 | > 50 µM | 
6 | Cn1c2ccccc2c(=O)c2ccc3c(c21)[C@H]1OC(=O)O[C@H]1C(C)(C)O3 | > 50 µM | 
7 | CC(=O)O[C@@H]1c2c(ccc3c(=O)c4ccccc4n(C)c23)OC(C)(C)[C@@H]1OC(C)=O | > 50 µM | 
8 | Cn1c2ccccc2c(=O)c2ccc3c(c21)C=CC(C)(C)O3 | 29.7 µM | 
9 | COc1cc2c(c3c1c(=O)c1ccccc1n3C)[C@H]1OC(=O)O[C@H]1C(C)(C)O2 | 0.32 µM | Activity [3]: 68%; Activity [6]: 202%
10 | COc1cc2c(c3c1c(=O)c1ccccc1n3C)[C@@H](OC(C)=O)[C@@H](OC(C)=O)C(C)(C)O2 | 5.8 µM | Activity [7]: 289%; Activity [8]: 220%; Activity [5]: 0%
11 | COc1cc2c(c3c1c(=O)c1ccccc1n3C)C=CC(C)(C)O2 [ACRONINE] | 24.1 µM | Activity [9]: 125%; Activity [10]: 4%
12 | COc1cc2c(c3c1c(=O)c1ccccc1n3C)CCC(C)(C)O2 [DIHYDROACRONYCINE] | 34.3 µM | 
